ChEMBL document CHEMBL1132187, “Synthesis, in vitro antiproliferative activity, and DNA-binding properties of hybrid molecules containing pyrrolo[2,1-c][1, 4]benzodiazepine and minor-groove-binding oligopyrrole carriers” (J Med Chem, 1999)

How the values were obtained:
K562 = assay: In vitro inhibition of K-562 cell proliferation; assay type: functional, cell-based; conditions: Homo sapiens
Method in brief: (§1)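 Exponentially growing cells kept as stationary suspension in RPMI 1640 with 10% FCS, 2 mM L-glutamine, penicillin/streptomycin; exposed to a range of drug concentrations (DMSO stock 1 mg/mL, diluted just before addition) for 4 days; survivors counted by Coulter counter. IC50 vs untreated controls, duplicate cultures per concentration, experiments repeated at least twice, vehicle controls included.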

[1] = test system: Human immunodeficiency virus 1; assay: Inhibitory concentration against HIV-1 LTR polymerase chain reaction product; assay type: functional
Method in brief: (§2)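 Target DNA was 20 ng of preamplified, purified PCR product, preincubated 5 min at room temperature with increasing drug amounts, then PCR-amplified with Taq: 92 °C 1 min, 62 °C annealing 1 min, 72 °C 1 min. Products run on 2% agarose gels; IC50 is the concentration giving 50% inhibition of PCR product generation.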

[2] = Inhibitory concentration against human c-myc polymerase chain reaction product; assay type: functional; method in brief: as §2
Nucleic Acid = assay: Inhibitory concentration against human estrogen receptor(ER) polymerase chain reaction product; assay type: nucleic-acid assay
Method in brief: as §2, with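 “of pBLCAT8ERCAT1 plasmid,” for “of preamplified, purified PCR product,”, “min, 55” for “min, 62”, “of ER” for “of”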

Jurkat = assay: In vitro inhibition of Jurkat cell proliferation; assay type: functional, cell-based; conditions: Homo sapiens; method in brief: as §1

| SMILES | IC50 (K562) | IC50 [1] | IC50 [2] | IC50 (Nucleic Acid) | IC50 (Jurkat) |
| --- | --- | --- | --- | --- | --- |
| Cn1cc(NC(=O)c2cc(NC(=O)c3cc(NC(=O)c4cc(N)cn4C)cn3C)cn2C)cc1C(=O)NCCC(=N)N | 12 µM | 20 µM | 12 µM | 0.5 µM | 25 µM |
| COc1cc2c(cc1OCCC(=O)Nc1cc(C(=O)Nc3cc(C(=O)NCCC(=N)N)n(C)c3)n(C)c1)N=C[C@@H]1CCCN1C2=O | 6 µM | 0.8 µM | 6 µM | 2 µM | 50 µM |
| COc1cc2c(cc1OCCC(=O)Nc1cc(C(=O)Nc3cc(C(=O)Nc4cc(C(=O)Nc5cc(C(=O)NCCC(=N)N)n(C)c5)n(C)c4)n(C)c3)n(C)c1)N=C[C@@H]1CCCN1C2=O | 0.04 µM | 2 µM | 2 µM | 0.2 µM | 0.07 µM |
| COc1cc2c(cc1OCCC(=O)Nc1cc(C(=O)Nc3cc(C(=O)Nc4cc(C(=O)NCCC(=N)N)n(C)c4)n(C)c3)n(C)c1)N=C[C@@H]1CCCN1C2=O | 0.7 µM | 2 µM | 2.5 µM | 0.8 µM | 0.8 µM |
| COc1cc2c(cc1OC)C(=O)N1CCC[C@H]1C=N2 | 1 µM | – | – | – | 2.2 µM |

Next, values leading:

| IC50 (K562) | IC50 [1] | IC50 [2] | IC50 (Nucleic Acid) | IC50 (Jurkat) | SMILES |
| --- | --- | --- | --- | --- | --- |
| 1.5 µM | > 250 µM | > 250 µM | > 250 µM | 3 µM | COC(=O)CCOc1cc2c(cc1OC)C(=O)N1CCC[C@H]1C=N2 |
| 12 µM | 50 µM | 25 µM | 5 µM | 20 µM | Cn1cc(NC(=O)c2cc(NC(=O)c3cc(NC=O)cn3C)cn2C)cc1C(=O)NCCC(=N)N |
| > 100 µM | 1 µM | 4 µM | 3 µM | 80 µM | COc1cc2c(cc1OCCC(=O)Nc1cc(C(=O)NCCC(=N)N)n(C)c1)N=C[C@@H]1CCCN1C2=O |
